High-throughput results from PubChem.
SR-BI DiI-HDL act: activators of SR-BI mediated DiI-HDL uptake, primary screen, ldlA[mSR-BI] CHO cells, DiI fluorescence. activation, % at 12.5 µM. actives 0.096% (n = 320,000). 3 h; 100 = double the neutral-control signal;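 active = mean replicate activation of at least 60% and every replicate at or above 60%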
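Material: SR-BI-overexpressing, LDLR-lacking CHO cells; schedule: compound exposure 3 h, 37 °C; reagent: DiI-labelled HDL at 10 µg/mL final; technique: bottom-read fluorescence, 550/595 nm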
FN deposition inh: inhibitors of fibronectin matrix deposition, primary screen, AH1F cells, Alexa488-fibronectin fluorescence, plate reader | AH1F fibroblasts, overnight | inhibition, % at 12.6 µM | actives 0.086% (n = 350,000) | AID 743247, 2014;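 active = mean inhibition across replicates of 30% or more, regardless of how many single replicates reach that level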
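Assay system: AH1F fibroblasts assembling fluorescent fibronectin matrix; Amount: 10000 AH1F cells per well; Buffer or medium: DMEM, 2% serum; Probe or stimulus: Alexa488-fibronectin, 24 nM final in well; Doses: single compound dose, delivered by pin transfer; Incubation: 1 h adhesion, overnight exposure; Measured by: fluorescence 485/525 nm; Read-out: fibronectin deposition inhibition.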
Efflux pump inh: inhibitors of Candida efflux pumps in yeast, primary screen, S. cerevisiae, Nile Red, multiplex. S. cerevisiae Candida pump triplex. inhibition, % at 10 µM. actives 0.44% (n = 330,000). AID 485275, 2010;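 active = plate passing quality check with inhibition over a set limit, or well fluorescence over plate mean plus 4 SD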;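 note: Nile Red retained in pooled yeast measured as flow cytometry median fluorescence; higher means more Nile Red kept so more efflux inhibition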
CaV13 FRET inh: Disruptors of the CACNA1D IQ motif to Ca2+-dependent inactivation inhibitor domain association, primary screening, Förster resonance energy transfer in intact living …; HEK cells, CFP/YFP FRET ICDI-IQ, plate reader, 10 min; percent FRET-ratio fall versus neutral wells; inhibition, % at 12.3 µM; actives 0.098% (n = 340,000);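 active = mean replicate inhibition of at least 30% and at least 1% of replicates passing that level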
SR-BI HDL uptake: inhibitors of SR-BI mediated HDL lipid uptake, primary screen, ldlA[mSR-BI] cells, fluorescence, single point. inhibition, % at 12.5 µM. ldlA[mSR-BI] CHO cells, DiI-HDL uptake fluorescence, 3 h. actives 0.96% (n = 320,000). AID 488896, 2010. Scavenger receptor class B member 1 (Mus musculus), Q61009;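 active = mean replicate inhibition of at least 70% and a set share of replicates each scoring 70 or more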
Target sequence (Q61009 whole entry, looked up): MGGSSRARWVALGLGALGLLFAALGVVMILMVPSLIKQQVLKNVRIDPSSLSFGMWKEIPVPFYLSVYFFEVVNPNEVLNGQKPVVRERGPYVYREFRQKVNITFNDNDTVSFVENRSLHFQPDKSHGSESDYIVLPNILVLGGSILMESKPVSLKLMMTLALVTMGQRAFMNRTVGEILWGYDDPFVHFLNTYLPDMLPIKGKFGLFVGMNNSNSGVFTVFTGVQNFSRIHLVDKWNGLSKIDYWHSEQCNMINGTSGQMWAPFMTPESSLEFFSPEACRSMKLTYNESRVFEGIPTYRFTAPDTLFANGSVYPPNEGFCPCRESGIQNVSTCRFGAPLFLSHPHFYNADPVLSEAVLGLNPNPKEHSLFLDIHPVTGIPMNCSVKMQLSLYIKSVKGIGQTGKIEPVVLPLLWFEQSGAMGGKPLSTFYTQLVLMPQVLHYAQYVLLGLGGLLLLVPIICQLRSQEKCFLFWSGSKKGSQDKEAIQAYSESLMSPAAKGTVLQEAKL
Hits are given with their value; 0 = inactive; ? = inconclusive; - = no result shown; + = active, no number; ! = not active in a repeat. Rows were chosen to be rich in hits. Some 1.2% of all compounds tested hit in one or more screens of this group.

SMILES	SR-BI DiI-HDL act	FN deposition inh	Efflux pump inh	CaV13 FRET inh	SR-BI HDL uptake
C[C@H]1CCCCO[C@@H](CN(C)S(=O)(=O)c2ccc(F)cc2)[C@@H](C)CN([C@@H](C)CO)C(=O)c2cc(NC(=O)Nc3cccc4ccccc34)ccc2O1	-	0	-	-	-
COc1ccc(C2C3=C(CC(C)(C)CC3=O)N(C)C3=C2C(=O)CC(C)(C)C3)cc1	0	0	0	+	0
COc1cccc(-c2nc(NCc3ccccc3)c3ccccc3n2)c1O	0	0	0	0	0
COc1cccc(NC(=O)c2ccc3c(c2)N(C)CCS3)c1	0	0	0	0	91
CO[C@H]1CN(C)C(=O)c2ccc(NC(=O)C3CCCC3)cc2OC[C@H](C)NC[C@@H]1C	-	0	-	-	-
COc1cccc(-c2nc3ccccc3s2)c1O	0	0	0	0	0
COc1ccc(NC(=S)Nc2nc(CC(=O)Nc3ccccc3OC)cs2)cc1	0	-	0	0	0
C/C(CC(=O)Nc1ccccn1)=N\NC(=O)c1ccccc1O	0	0	0	0	73.4
CO[C@@H]1CN(C)C(=O)c2cc(NC(=O)c3cccc(Oc4ccccc4)c3)ccc2OC[C@H](C)NC[C@H]1C	-	0	-	-	-
COc1cc2[nH]c(C(=O)Nc3ccc4c(c3)OCCO4)cc2c(OC)c1OC	0	0	0	0	85.6
O=C(NCCS(=O)(=O)N1CCN(c2ccc(F)cc2)CC1)c1ccc(Br)o1	0	33.5	0	0	0
COc1cc(CCC(=O)Nc2cc(C)cc(C)c2)cc(OC)c1OC	0	0	0	0	83
O=C(c1ccccc1)N1CC[C@@H]2[C@H]1c1cc(-c3ccc(F)cc3)ccc1N[C@@H]2CO	-	0	-	-	-
CC1=Nc2ccc(C)cc2/C1=C/c1c(N)n2oc(C)cc2nc1=O	0	0	0	?	93!
COC(=O)c1cccc(NC(=S)Nc2ccccc2Cl)c1	0	0	0	0	0
CCN1C(=O)/C(=C2/Sc3ccccc3N2CC)S/C1=N\c1ncn[nH]1	0	0	0	0	73.7
CCCN(C)C[C@H]1Oc2cc(C#CCC3CCCC3)ccc2S(=O)(=O)N([C@H](C)CO)C[C@H]1C	-	0	-	-	-
O=C(N/N=C/c1ccccn1)c1ccc(NC(=O)c2cccc([N+](=O)[O-])c2)cc1	0	-	0	0	82
Cc1ccc(NC(=O)c2cc(-c3ccc(C)c(C)c3O)n[nH]2)cc1C	0	0	0	0	0
CC(=O)Nc1ccc2c(c1)CC(=O)N(C)C[C@H](C)[C@H](CN(C)C(C)=O)O2	-	0	-	-	-
CS(=O)(=O)N1CC2C(c3ccc(Br)cc3)C(C1)N2CC(F)(F)F (configuration not stated)	-	0	-	-	-
COc1ccc(C(=O)Nc2ccc(N3CCCC3)cc2)cc1OC	0	0	0	0	74.0
CC(=O)N(C)C[C@@H]1Oc2ncc(C3=CCCC3)cc2C(=O)N([C@@H](C)CO)C[C@@H]1C	-	0	-	-	-
CCOC(=O)c1ccc(Nc2nc(C)cc(C)c2C#N)cc1	0	0	0	0	73.1
COCCn1c(=N)c(C(=O)NCCc2ccccc2)cc2c(=O)n3cccc(C)c3nc21	0	-	0	-	0
SMILES	SR-BI DiI-HDL act	FN deposition inh	Efflux pump inh	CaV13 FRET inh	SR-BI HDL uptake
Cc1ccn2c(/C=N/OCc3cccc(F)c3)c(-c3ccc(Cl)cc3)nc2c1	0	-	0	-	77.6
NC(=S)NNc1ccnc2cc(Cl)ccc12	0	0	0	0	90.3
CCc1nnc(NC(=O)c2ccc(S(=O)(=O)N3CCc4ccccc4C3)cc2)s1	0	-	0	-	0
COc1cccc(C#Cc2ccc3c(c2)[C@@H]2[C@@H](CCN2S(=O)(=O)c2ccc(C)cc2)[C@H](CO)N3)c1	-	0	-	-	-
COc1cccc(/C=N/NC(=O)c2cc3c(OC)cccc3[nH]2)c1O	0	0	0	0	103
C[C@@H]1CN(C)C(=O)Cc2cc(NS(C)(=O)=O)ccc2O[C@H]1CN(C)S(C)(=O)=O	-	0	-	-	-
Cc1cc(CN2CCCCC2C(=O)Nc2ccc(Oc3cccnc3)cc2)oc1C (configuration not stated)	-	-	0	-	79
